ChEMBL document CHEMBL4715715, “Synthesis and biological evaluation of arylcinnamide linked combretastatin-A4 hybrids as tubulin polymerization inhibitors and apoptosis inducing agents” (Bioorg Med Chem Lett, 2016)

Assays:
MCF7 [1] = test: Antiproliferative activity against human MCF7 cells assessed as cell growth inhibition measured after 48 hrs by SRB assay; format: functional
Summary of the method: (§1)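 Sulforhodamine B (SRB) cell-staining assay across a panel of human cancer lines. Growth inhibition is reported as GI50.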

DU-145 = test: Antiproliferative activity against human DU-145 cells assessed as cell growth inhibition measured after 48 hrs by SRB assay; format: functional; summary of the method: as §1
HOP-62 = test: Antiproliferative activity against human HOP-62 cells assessed as cell growth inhibition measured after 48 hrs by SRB assay; format: functional; summary of the method: as §1
HeLa = test: Antiproliferative activity against human HeLa cells assessed as cell growth inhibition measured after 48 hrs by SRB assay; format: functional; summary of the method: as §1
K562 = test: Antiproliferative activity against human K562 cells assessed as cell growth inhibition measured after 48 hrs by SRB assay; format: functional; summary of the method: as §1
SK-OV-3 = test: Antiproliferative activity against human SK-OV-3 cells assessed as cell growth inhibition measured after 48 hrs by SRB assay; format: functional; summary of the method: as §1
COLO 205 = test: Antiproliferative activity against human COLO 205 cells assessed as cell growth inhibition measured after 48 hrs by SRB assay; format: functional; summary of the method: as §1
MIA PaCa-2 = test: Antiproliferative activity against human MIA Paca-2 cells assessed as cell growth inhibition measured after 48 hrs by SRB assay; format: functional; summary of the method: as §1
MCF7 [2] = test: Cell cycle arrest in human MCF7 cells assessed as accumulation at sub-G1 phase at 50 nM measured after 48 hrs by propidium iodide staining based flow cytometry (reference value: 2.4 %); format: functional
Summary of the method: (§2)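 MCF-7 cells were treated at 50 and 100 nM for 48 h. Cell-cycle phase distribution (sub-G1, G0/G1, S, G2/M %) was read by flow cytometry against untreated control.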

MCF7 [3] = test: Cell cycle arrest in human MCF7 cells assessed as accumulation at G0/G1 phase at 50 nM measured after 48 hrs by propidium iodide staining based flow cytometry (reference value: 85.3 %); format: functional; summary of the method: as §2
MCF7 [4] = test: Cell cycle arrest in human MCF7 cells assessed as accumulation at S phase at 50 nM measured after 48 hrs by propidium iodide staining based flow cytometry (reference value: 3.1 %); format: functional; summary of the method: as §2
MCF7 [5] = test: Cell cycle arrest in human MCF7 cells assessed as accumulation at G2/M phase at 50 nM measured after 48 hrs by propidium iodide staining based flow cytometry (reference value: 8.44 %); format: functional; summary of the method: as §2
MCF7 [6] = test: Cell cycle arrest in human MCF7 cells assessed as accumulation at sub-G1 phase at 100 nM measured after 48 hrs by propidium iodide staining based flow cytometry (reference value: 2.4 %); format: functional
MCF7 [7] = test: Cell cycle arrest in human MCF7 cells assessed as accumulation at G0/G1 phase at 100 nM measured after 48 hrs by propidium iodide staining based flow cytometry (reference value: 85.3 %); format: functional
MCF7 [8] = test: Cell cycle arrest in human MCF7 cells assessed as accumulation at S phase at 100 nM measured after 48 hrs by propidium iodide staining based flow cytometry (reference value: 3.1 %); format: functional
MCF7 [9] = test: Cell cycle arrest in human MCF7 cells assessed as accumulation at G2/M phase at 100 nM measured after 48 hrs by propidium iodide staining based flow cytometry (reference value: 8.44 %); format: functional
Sus scrofa = organism: Sus scrofa; test: Inhibition of porcine brain tubulin polymerization at 3 uM measured after 1 hr in presence of GTP by fluorescence assay relative to control; format: tissue-based
Summary of the method: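 Tubulin polymerization was followed by fluorescence (excitation 360 nm, emission 420 nm) for 1 h at 37 °C. Compounds were at 3 μM final, with and without compound. Values are mean ± SD of two experiments done in triplicate.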

[10] = Inhibition of porcine brain tubulin polymerization measured after 1 hr in presence of GTP by fluorescence assay; format: tissue-based, Sus scrofa
Summary of the method: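 Tubulin assembly followed by the rise in fluorescence (ex 360 nm, em 420 nm) over 1 h at 37 °C. Compounds tested at a final 3 μM with a reference control. IC50 defined as the concentration inhibiting 50% of tubulin assembly. Mean ± SD of two experiments in triplicate.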

MCF7 [11] = test: Induction of apoptosis in human MCF7 cells assessed as early apoptotic cells at 50 nM measured after 48 hrs by annexinV-FITC/propidium iodide staining based flow cytometry (reference value: 4.4 %); format: functional
Summary of the method: (§3)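 MCF-7 cells were treated at 50 and 100 nM for 48 h. Annexin V-FITC/PI dual staining was read by flow cytometry. Cells were quadrant-gated as UL, UR, LL and LR, with untreated control alongside.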

MCF7 [12] = test: Induction of apoptosis in human MCF7 cells assessed as necrotic cells at 50 nM measured after 48 hrs by annexinV-FITC/propidium iodide staining based flow cytometry (reference value: 0.1 %); format: functional; summary of the method: as §3
MCF7 [13] = test: Induction of apoptosis in human MCF7 cells assessed as early apoptotic cells at 100 nM measured after 48 hrs by annexinV-FITC/propidium iodide staining based flow cytometry (reference value: 4.4 %); format: functional
MCF7 [14] = test: Induction of apoptosis in human MCF7 cells assessed as necrotic cells at 100 nM measured after 48 hrs by annexinV-FITC/propidium iodide staining based flow cytometry (reference value: 0.1 %); format: functional
MCF7 [15] = test: Induction of apoptosis in human MCF7 cells assessed as activation of caspase 9 at 100 nM measured after 48 hrs by fluorescence assay relative to control; format: functional
Summary of the method: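 MCF-7 breast cancer cells treated at 100 nM for 48 h. Caspase-9 activity compared with untreated control. Mean ± SD of two experiments each run in triplicate.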

MCF7 [16] = test: Induction of apoptosis in human MCF7 cells assessed as live cells at 50 nM measured after 48 hrs by annexinV-FITC/propidium iodide staining based flow cytometry (reference value: 95 %)
MCF7 [17] = test: Induction of apoptosis in human MCF7 cells assessed as live cells at 100 nM measured after 48 hrs by annexinV-FITC/propidium iodide staining based flow cytometry (reference value: 95 %)
MCF7 [18] = test: Induction of apoptosis in human MCF7 cells assessed as late apoptotic cell population at 50 nM measured after 48 hrs by Annexin V-FITC/PI staining based flow cytometry (reference value: 1 %)
MCF7 [19] = test: Induction of apoptosis in human MCF7 cells assessed as late apoptotic cell population at 100 nM measured after 48 hrs by Annexin V-FITC/PI staining based flow cytometry (reference value: 1 %)
MCF7 [20] = test: Induction of apoptosis in human MCF7 cells assessed as early apoptotic cell population at 50 nM measured after 48 hrs by Annexin V-FITC/PI staining based flow cytometry (reference value: 0.7 %)
MCF7 [21] = test: Induction of apoptosis in human MCF7 cells assessed as early apoptotic cell population at 100 nM measured after 48 hrs by Annexin V-FITC/PI staining based flow cytometry (reference value: 0.7 %)
MCF7 [22] = test: Induction of apoptosis in human MCF7 cells assessed as late apoptotic cells at 50 nM measured after 48 hrs by annexinV-FITC/propidium iodide staining based flow cytometry (reference value: 0.6 %)
MCF7 [23] = test: Induction of apoptosis in human MCF7 cells assessed as late apoptotic cells at 100 nM measured after 48 hrs by annexinV-FITC/propidium iodide staining based flow cytometry (reference value: 0.6 %)

SMILES | GI50 (MCF7 [1]) [nM] | GI50 (DU-145) [nM] | GI50 (HOP-62) [nM] | GI50 (HeLa) [nM] | GI50 (K562) [nM] | GI50 (SK-OV-3) [nM] | GI50 (COLO 205) [nM] | GI50 (MIA PaCa-2) [nM] | Activity (MCF7 [2]) [%] | Activity (MCF7 [3]) [%] | Activity (MCF7 [4]) [%] | Activity (MCF7 [5]) [%] | inhibition (Sus scrofa) [%] | IC50 [10] [nM] | Activity (MCF7 [11]) [%] | Activity (MCF7 [12]) [%] | live cells (MCF7 [16]) [%] | Activity (MCF7 [18]) [%] | Activity (MCF7 [20]) [%] | late apoptotic cells (MCF7 [22]) [%] | also measured
COc1ccc(/C=C/C(=O)Nc2c(/C=C\c3cc(OC)c(OC)c(OC)c3)ccc(OC)c2O)cc1OC | 56 | 60 | 90 | 7500 | 94 | 99 | 99 | 29900 | 2.56 | 78.55 | 2.86 | 15.25 | 69.2 | 1970 | 8.4 | 0.9 | 89 | 12 | 0.8 | 1.8 | Activity (MCF7 [6]): 3.65%; Activity (MCF7 [7]): 28.16%; Activity (MCF7 [8]): 0.35%; Activity (MCF7 [9]): 64.29%; Activity (MCF7 [13]): 14.8%; Activity (MCF7 [14]): 0.7%; fold change (FC) (MCF7 [15]): 2; live cells (MCF7 [17]): 82.2%; Activity (MCF7 [19]): 22.5%; Activity (MCF7 [21]): 7.2%; late apoptotic cells (MCF7 [23]): 2.3%
COc1ccc(/C=C\c2cc(OC)c(OC)c(OC)c2)cc1O [COMBRETASTATIN A4] | 33 | 46 | 150 | 8 | 31 | 31600 | 25 |  | 2.71 | 56.19 | 1.43 | 37.41 | 72.2 | 1480 | 30.2 | 0.5 | 65.7 | 24.5 | 3.6 | 3.6 | 
COc1ccc(/C=C\c2cc(OC)c(OC)c(OC)c2)c(NC(=O)/C=C/c2ccc(F)c(F)c2)c1O | 31 | 45 | 43600 | 29200 | 99 | 29800 | 74900 | 74000 | 2.99 | 70.02 | 1.46 | 23.58 | 73.7 | 1050 | 10.5 | 1.1 | 86.4 | 22.8 | 6.5 | 2 | Activity (MCF7 [6]): 3.07%; Activity (MCF7 [7]): 27.47%; Activity (MCF7 [8]): 0.52%; Activity (MCF7 [9]): 66.13%; Activity (MCF7 [13]): 31.4%; Activity (MCF7 [14]): 0.7%; fold change (FC) (MCF7 [15]): 2; live cells (MCF7 [17]): 63.1%; Activity (MCF7 [19]): 26%; Activity (MCF7 [21]): 6.2%; late apoptotic cells (MCF7 [23]): 4.7%
